We go through two molecules from ChEMBL document CHEMBL5696442, “Discovery of type II inhibitors of TGFβ-activated kinase 1 (TAK1) and mitogen-activated protein kinase kinase kinase kinase 2 (MAP4K2)” (J Med Chem, 2015).

The structures appear in SMILES notation.

Data set [1] can be described thus: AUC last in Swiss albino mouse at 1 mg/kg, iv measured upto 24 hrs by LC/MS/MS analysis. The class given is ADME, organism-based. The conditions noted are these: in vivo. The gist of the method: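 Male Swiss albino mice. […] Blood was taken into K2EDTA from three mice per time point, from 0 to 24 h. Plasma was precipitated with acetonitrile and analysed by LC/MS/MS (LLOQ 1.138 ng/mL).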

Data set [2] concerns the target Tyrosine-protein kinase Lyn (Homo sapiens, UniProt P07948). As to the kind of experiment: Inhibition of LYN Lys1 labeling site in human A-375 cells at 5 uM by KiNativ Profiling analysis relative to control. The class given is cell-based.
In data set [3] the target is Tyrosine-protein kinase JAK1 (Homo sapiens) (UniProt P23458). In words: Inhibition of JAK1 domain2 Lys1 labeling site in human A-375 cells at 5 uM by KiNativ Profiling analysis relative to control. The class given is cell-based.
Tyrosine-protein kinase JAK1 (Homo sapiens), sequence (P23458 whole entry, the tested form may be a part): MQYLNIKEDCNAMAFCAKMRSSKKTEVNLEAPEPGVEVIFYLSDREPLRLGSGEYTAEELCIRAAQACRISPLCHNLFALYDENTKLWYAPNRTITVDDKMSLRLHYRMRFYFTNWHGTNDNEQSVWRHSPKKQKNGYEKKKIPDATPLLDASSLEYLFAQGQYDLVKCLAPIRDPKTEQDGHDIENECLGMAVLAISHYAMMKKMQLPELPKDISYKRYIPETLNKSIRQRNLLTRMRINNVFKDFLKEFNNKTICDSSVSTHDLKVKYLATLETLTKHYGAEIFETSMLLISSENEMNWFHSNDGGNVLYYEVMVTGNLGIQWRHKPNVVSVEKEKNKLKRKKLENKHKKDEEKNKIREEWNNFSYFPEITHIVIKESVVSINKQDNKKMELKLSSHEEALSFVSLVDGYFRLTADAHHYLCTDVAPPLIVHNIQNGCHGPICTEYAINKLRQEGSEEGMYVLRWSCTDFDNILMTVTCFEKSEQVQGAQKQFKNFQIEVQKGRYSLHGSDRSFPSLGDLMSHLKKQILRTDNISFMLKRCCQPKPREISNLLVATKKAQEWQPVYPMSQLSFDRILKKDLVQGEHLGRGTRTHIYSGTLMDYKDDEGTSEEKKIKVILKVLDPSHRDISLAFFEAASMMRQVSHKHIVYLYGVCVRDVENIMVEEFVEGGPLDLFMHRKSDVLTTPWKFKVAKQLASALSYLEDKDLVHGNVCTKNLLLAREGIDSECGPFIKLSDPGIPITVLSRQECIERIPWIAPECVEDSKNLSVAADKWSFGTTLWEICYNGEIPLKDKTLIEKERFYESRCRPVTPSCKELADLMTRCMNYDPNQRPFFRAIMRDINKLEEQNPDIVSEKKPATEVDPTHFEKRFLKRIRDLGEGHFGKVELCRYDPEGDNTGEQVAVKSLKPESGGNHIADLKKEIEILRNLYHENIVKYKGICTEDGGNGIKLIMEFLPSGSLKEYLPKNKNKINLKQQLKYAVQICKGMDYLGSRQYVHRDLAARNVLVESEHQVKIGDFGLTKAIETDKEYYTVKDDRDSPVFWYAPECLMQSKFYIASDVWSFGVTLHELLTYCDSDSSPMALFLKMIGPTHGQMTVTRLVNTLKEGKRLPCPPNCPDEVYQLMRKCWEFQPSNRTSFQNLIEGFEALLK
Data set [4] has as its target T1, Serine/threonine-protein kinase 3 (Homo sapiens) (UniProt Q13188).
T1 sequence (whole entry): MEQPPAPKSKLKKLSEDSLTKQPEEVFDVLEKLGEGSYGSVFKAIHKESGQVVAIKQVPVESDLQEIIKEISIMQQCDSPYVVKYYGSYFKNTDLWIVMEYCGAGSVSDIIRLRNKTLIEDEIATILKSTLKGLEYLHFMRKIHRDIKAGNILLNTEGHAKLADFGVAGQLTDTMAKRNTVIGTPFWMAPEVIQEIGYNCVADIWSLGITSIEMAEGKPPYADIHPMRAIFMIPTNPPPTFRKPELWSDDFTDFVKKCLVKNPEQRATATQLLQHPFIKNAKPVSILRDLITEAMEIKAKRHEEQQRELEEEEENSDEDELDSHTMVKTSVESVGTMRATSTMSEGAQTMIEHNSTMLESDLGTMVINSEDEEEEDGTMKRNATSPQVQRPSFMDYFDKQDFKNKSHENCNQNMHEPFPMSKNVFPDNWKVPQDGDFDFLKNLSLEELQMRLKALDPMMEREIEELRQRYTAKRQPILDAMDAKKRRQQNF
In words: Inhibition of MST2 Lys2 labeling site harbouring DIKAGNILLNTEGHAK in human A-375 cells at 5 uM by KiNativ Profiling analysis relative to control. The class given is cell-based.

The target in data set [5] is Calcium/calmodulin-dependent protein kinase type II subunit gamma (Homo sapiens) (UniProt Q13555). As to the kind of experiment: Inhibition of CaMK2g Lys1 labeling site harbouring TSTQEYAAKIINTK in human A-375 cells at 0.5 uM by KiNativ Profiling analysis relative to control. The class given is cell-based. The gist of the method: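 Live A375 melanoma cells were treated with compound at 5 or 0.5 μM. The cells were then lysed, and the lysates were labeled with a lysine-reactive ATP or ADP-biotin acyl probe (KiNativ). Inhibition is the compound's protection of each kinase labeling-site peptide from probe labeling, relative to untreated control.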
Calcium/calmodulin-dependent protein kinase type II subunit gamma (Homo sapiens), sequence (Q13555 whole entry): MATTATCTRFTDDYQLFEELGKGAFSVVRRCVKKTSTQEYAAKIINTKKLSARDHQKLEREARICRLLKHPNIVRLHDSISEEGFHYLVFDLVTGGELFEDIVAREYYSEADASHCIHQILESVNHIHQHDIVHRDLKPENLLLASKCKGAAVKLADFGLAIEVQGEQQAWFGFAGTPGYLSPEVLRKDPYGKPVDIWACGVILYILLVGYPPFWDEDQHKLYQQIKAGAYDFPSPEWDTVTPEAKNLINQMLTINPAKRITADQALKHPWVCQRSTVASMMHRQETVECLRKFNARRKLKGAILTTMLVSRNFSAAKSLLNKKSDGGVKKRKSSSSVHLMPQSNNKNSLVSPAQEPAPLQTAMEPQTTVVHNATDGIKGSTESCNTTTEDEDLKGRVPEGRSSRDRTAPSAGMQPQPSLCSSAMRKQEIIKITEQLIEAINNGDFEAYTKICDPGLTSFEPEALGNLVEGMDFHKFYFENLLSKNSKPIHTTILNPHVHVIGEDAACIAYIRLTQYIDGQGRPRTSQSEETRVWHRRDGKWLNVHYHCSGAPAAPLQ

In data set [6] the target is T2, Serine/threonine-protein kinase LATS2 (Homo sapiens) (UniProt Q9NRM7).
T2 sequence (whole entry): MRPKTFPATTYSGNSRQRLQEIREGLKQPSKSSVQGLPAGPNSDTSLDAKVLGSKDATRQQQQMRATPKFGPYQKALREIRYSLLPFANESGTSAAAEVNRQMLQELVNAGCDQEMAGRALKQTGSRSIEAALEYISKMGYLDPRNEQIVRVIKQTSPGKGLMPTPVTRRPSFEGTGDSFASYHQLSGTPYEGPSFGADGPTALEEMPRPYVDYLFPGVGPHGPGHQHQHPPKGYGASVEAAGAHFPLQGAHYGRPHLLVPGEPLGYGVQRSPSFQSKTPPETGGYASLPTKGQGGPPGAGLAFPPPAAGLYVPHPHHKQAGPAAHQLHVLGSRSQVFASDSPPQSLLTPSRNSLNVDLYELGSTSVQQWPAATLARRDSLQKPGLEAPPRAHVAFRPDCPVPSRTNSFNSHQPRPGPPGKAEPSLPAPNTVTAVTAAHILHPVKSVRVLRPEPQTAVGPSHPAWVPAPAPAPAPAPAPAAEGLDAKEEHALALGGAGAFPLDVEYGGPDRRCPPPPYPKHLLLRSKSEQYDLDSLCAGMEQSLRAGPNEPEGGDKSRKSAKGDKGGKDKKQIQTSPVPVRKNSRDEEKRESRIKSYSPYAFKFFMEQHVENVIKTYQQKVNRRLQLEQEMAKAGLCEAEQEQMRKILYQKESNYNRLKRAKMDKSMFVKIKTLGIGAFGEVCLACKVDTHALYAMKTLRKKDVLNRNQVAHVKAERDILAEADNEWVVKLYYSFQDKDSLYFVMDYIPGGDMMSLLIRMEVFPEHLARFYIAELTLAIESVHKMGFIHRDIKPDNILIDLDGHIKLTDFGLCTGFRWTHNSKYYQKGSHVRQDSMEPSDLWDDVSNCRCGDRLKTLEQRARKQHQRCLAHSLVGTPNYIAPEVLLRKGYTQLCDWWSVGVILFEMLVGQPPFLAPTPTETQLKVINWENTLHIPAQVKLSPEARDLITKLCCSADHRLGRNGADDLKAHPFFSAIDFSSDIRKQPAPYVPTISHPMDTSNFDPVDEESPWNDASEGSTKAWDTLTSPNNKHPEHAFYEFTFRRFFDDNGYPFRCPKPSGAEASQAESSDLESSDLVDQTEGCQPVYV
In words: Inhibition of LATS2 Lys2 labeling site in human A-375 cells at 0.5 uM by KiNativ Profiling analysis relative to control. Type of data set: cell-based.

Data set [7] addresses Serine/threonine-protein kinase WNK1 (Homo sapiens) (UniProt Q9H4A3). As to the kind of experiment: Inhibition of Wnk1 ATP Loop labeling site in human A-375 cells at 0.5 uM by KiNativ Profiling analysis relative to control. The class given is cell-based.
In data set [8] the target is 5'-AMP-activated protein kinase catalytic subunit alpha-1 (Homo sapiens) (UniProt Q13131). As to the kind of experiment: Inhibition of AMPKa1 Lys1 labeling site in human A-375 cells at 0.05 uM by KiNativ Profiling analysis relative to control. Type of data set: cell-based.

Serine/threonine-protein kinase WNK1 (Homo sapiens), sequence (Q9H4A3 whole entry, looked up): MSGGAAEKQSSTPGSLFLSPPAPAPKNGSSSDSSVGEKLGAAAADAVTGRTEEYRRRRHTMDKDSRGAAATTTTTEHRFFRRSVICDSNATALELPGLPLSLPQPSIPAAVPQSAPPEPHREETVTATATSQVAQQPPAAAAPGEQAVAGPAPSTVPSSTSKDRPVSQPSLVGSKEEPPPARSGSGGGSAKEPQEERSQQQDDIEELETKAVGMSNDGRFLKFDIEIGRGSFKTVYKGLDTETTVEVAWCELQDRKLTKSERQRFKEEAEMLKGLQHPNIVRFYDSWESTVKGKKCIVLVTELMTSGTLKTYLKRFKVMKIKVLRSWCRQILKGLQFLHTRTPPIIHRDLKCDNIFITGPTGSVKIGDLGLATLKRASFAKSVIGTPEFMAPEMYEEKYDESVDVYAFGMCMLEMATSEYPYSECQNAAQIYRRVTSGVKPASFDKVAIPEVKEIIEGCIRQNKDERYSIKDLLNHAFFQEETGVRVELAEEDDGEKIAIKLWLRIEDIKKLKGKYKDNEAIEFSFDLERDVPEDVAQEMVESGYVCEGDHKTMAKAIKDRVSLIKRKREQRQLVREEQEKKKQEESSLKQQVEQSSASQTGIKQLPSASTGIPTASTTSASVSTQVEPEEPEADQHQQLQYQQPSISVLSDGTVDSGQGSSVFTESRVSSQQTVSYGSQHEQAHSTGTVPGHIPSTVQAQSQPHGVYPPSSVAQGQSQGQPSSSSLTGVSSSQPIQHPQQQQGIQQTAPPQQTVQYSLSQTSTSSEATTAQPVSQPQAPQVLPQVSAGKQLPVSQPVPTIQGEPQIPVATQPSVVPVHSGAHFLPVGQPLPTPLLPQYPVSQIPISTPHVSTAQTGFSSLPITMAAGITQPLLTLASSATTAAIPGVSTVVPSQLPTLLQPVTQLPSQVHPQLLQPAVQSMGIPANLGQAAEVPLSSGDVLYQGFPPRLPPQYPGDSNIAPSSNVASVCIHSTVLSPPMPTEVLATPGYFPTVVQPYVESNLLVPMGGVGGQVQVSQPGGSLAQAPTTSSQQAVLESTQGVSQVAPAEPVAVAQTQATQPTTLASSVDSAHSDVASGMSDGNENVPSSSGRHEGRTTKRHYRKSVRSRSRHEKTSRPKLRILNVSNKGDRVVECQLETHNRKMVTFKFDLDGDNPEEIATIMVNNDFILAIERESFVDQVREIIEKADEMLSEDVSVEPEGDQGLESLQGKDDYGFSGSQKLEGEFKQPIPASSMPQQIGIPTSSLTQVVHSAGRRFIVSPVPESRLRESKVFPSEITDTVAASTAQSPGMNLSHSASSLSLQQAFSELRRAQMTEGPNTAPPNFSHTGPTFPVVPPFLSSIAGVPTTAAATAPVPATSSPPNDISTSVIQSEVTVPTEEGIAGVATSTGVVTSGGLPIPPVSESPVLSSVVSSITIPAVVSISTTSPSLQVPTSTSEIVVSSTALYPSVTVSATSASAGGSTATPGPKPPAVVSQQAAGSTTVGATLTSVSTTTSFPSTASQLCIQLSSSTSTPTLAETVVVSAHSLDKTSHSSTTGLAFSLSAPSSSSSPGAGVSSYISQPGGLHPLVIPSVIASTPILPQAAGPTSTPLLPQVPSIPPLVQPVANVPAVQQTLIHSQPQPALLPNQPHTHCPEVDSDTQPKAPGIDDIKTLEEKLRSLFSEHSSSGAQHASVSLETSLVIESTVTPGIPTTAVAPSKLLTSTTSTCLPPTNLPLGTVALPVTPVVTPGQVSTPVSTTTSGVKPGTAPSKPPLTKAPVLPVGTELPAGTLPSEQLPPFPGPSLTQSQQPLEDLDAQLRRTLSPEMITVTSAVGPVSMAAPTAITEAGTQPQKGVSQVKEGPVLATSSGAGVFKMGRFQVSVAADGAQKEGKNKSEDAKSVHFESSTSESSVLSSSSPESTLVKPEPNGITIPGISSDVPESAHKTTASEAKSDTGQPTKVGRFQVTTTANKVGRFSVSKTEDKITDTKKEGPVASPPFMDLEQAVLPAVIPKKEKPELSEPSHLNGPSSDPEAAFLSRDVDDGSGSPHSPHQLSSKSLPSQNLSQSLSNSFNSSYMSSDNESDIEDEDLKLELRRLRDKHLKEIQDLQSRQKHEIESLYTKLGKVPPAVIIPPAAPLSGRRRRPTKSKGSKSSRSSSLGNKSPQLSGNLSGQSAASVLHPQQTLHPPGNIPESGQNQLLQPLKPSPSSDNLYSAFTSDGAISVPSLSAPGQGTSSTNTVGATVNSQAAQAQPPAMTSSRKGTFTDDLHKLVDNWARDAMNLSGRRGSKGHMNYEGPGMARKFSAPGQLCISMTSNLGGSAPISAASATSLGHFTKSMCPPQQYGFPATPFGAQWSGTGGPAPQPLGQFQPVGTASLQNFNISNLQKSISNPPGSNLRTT
Tyrosine-protein kinase Lyn, sequence (P07948 2-512 limits assumed): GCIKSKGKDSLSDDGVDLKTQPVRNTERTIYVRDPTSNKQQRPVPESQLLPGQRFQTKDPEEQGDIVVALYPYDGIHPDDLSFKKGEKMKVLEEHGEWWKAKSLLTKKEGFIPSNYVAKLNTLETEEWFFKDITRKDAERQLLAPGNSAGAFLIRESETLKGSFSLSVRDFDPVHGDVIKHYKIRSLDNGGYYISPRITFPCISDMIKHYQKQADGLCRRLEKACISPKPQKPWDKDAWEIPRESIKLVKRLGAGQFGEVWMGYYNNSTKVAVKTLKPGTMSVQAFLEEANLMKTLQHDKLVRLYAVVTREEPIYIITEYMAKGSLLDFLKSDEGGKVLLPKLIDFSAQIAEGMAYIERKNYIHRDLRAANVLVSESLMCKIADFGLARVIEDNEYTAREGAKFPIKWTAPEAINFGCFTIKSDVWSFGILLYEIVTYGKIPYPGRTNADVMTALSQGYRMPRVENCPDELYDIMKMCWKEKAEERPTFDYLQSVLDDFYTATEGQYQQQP

Take `CCN1CCN(Cc2ccc(NC(=O)c3ccc(C)c(/C=C/c4cnc5[nH]ccc5c4OC)c3)cc2C(F)(F)F)CC1`: in data set [1], the AUClast came out at 403 ng·h/mL. The inhibition was above 95% in data set [2]; 73.4% in data set [3]; 14.1% in data set [4]; 34.3% in data set [5]; 6.4% in data set [6]; 15.3% in data set [7]. The molecule also yielded an inhibition in data set [8] of 7.4%.
Take `CCN1CCN(Cc2ccc(NC(=O)c3ccc(C)c(Oc4ccnc5[nH]ccc45)c3)cc2C(F)(F)F)CC1`: the AUClast in data set [1] was determined as 195 ng·h/mL. Further, the inhibition in data set [2] was above 95%; in data set [3], 97.6%; in data set [4] it was 3.5%; in data set [5] it was 19.2%; in data set [6], 12.6%; in data set [7], 11.4%. In addition, the inhibition in data set [8] was 13.4%.

One may read the inhibition as how much of the control response was suppressed.
